Laboratory results taken from ChEMBL document CHEMBL1158382 (Eur J Med Chem, 2009).

Experiments:
Mus musculus = assay: Analgesic activity in Albino mouse assessed as inhibition of acetic acid-induced writhing at 300 umol/kg, po administered 1 hr before acetic acid challenge and measured 10 mins after acetic acid challenge; assay type: functional
Method in brief: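 Mice of both sexes (18–23 g) dosed orally as a suspension in 5% Arabic gum in saline; vehicle controls got an equal volume. Acetic acid 0.6% (0.1 mL/10 g) given i.p. 1 h later. Constrictions per animal counted for 20 min, starting 10 min after the injection. Value is % inhibition of constrictions versus vehicle group, mean ± SEM, N = 8–10.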

Rattus norvegicus [1] = assay: Antiinflammatory activity in Albino rat assessed as inhibition of carrageenan-induced paw edema at 300 umol/kg, po administered 1 hr before carrageenan challenge and measured 3 hrs after carrageenan challenge
[2] = Ratio of IC50 for COX1 to IC50 for COX2
Rattus norvegicus [3] = assay: Gastrointestinal toxicity in Albino rat assessed ulcer index at 300 umol/kg, po; details: in vivo

SMILES | inhibition in vivo at 300 µmol/kg (Mus musculus) | inhibition in vivo at 300 µmol/kg (Rattus norvegicus [1]) | Ratio IC50 [2] | UI (Rattus norvegicus [3])
Cc1ccc(-c2cc(C(F)(F)F)nn2-c2ccc(S(N)(=O)=O)cc2)cc1 [CELECOXIB] | 56% | 35% |  | 
Cc1ccc(Cl)c(Nc2ccccc2C(=O)O)c1Cl |  |  | 0.72 | 
CC1=C(CC(=O)N2CCCCC2)c2cc(F)ccc2/C1=C\c1ccc(S(C)(=O)=O)cc1 | 36% | 19% |  | 0
CCCCNC(=O)CC1=C(C)/C(=C/c2ccc(S(C)(=O)=O)cc2)c2ccc(F)cc21 | 35% | 7% |  | 2
CNC(=O)CC1=C(C)/C(=C/c2ccc(S(C)(=O)=O)cc2)c2ccc(F)cc21 | 43% | 35% |  | 0
CC1=C(CC(=O)O)c2cc(F)ccc2/C1=C\c1ccc(S(C)(=O)=O)cc1 [EXISULIND] | 34% | 48% |  | 
Cc1ccc(Cl)c(Nc2ccccc2C(=O)NCCOc2ccccc2)c1Cl |  |  | 440 | 
CC1=C(CC(=O)O)c2cc(F)ccc2/C1=C\c1ccc([S+](C)[O-])cc1 (configuration not stated) | 49% | 67% |  | 
CCCNC(=O)CC1=C(C)/C(=C/c2ccc(S(C)(=O)=O)cc2)c2ccc(F)cc21 | 39% | 20% |  | 1.4
CC1=C(CC(=O)N2CCOCC2)c2cc(F)ccc2/C1=C\c1ccc(S(C)(=O)=O)cc1 | 22% | 4% |  | 0
CC1=C(CC(=O)Nc2ccccc2)c2cc(F)ccc2/C1=C\c1ccc(S(C)(=O)=O)cc1 | 19% | 12% |  | 0
CCNC(=O)CC1=C(C)/C(=C/c2ccc(S(C)(=O)=O)cc2)c2ccc(F)cc21 | 59% | 27% |  | 0
COc1ccc2c(c1)c(CC(=O)Nc1cccnc1)c(C)n2C(=O)c1ccc(Cl)cc1 |  |  | 1300 | 
Cc1ccc(Cl)c(Nc2ccccc2C(=O)NOCc2ccc([N+](=O)[O-])cc2)c1Cl |  |  | 273 | 
Cc1ccc(Cl)c(Nc2ccccc2C(=O)NCCCCl)c1Cl |  |  | 40 | 
CCN(CC)C(=O)CC1=C(C)/C(=C/c2ccc(S(C)(=O)=O)cc2)c2ccc(F)cc21 | 14% | 27% |  | 1
CNC(=O)CC1=C(C)/C(=C/c2ccc([S+](C)[O-])cc2)c2ccc(F)cc21 (configuration not stated) | 6% |  |  | 
COC(=O)CC1=C(C)/C(=C/c2ccc(S(C)(=O)=O)cc2)c2ccc(F)cc21 | 21% | 15% |  | 0
CC1=C(CC(=O)N2CCSCC2)c2cc(F)ccc2/C1=C\c1ccc(S(C)(=O)=O)cc1 | 48% | 11% |  | 4
